Assay results reported in PubChem BioAssay AID624402 (The Scripps Research Institute Molecular Screening Center, 2012).
Activity calls are given as the source filed them.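 Rule for the calls: active = binding altered by at least 10% in every panel; inactive = the rest.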

System: aryl hydrocarbon receptor (Cavia porcellus)
Experiment: stimulation of AhR transformation and DNA binding – biochemical, radiometric EMSA, guinea pig liver cytosol, counter-screen for AhR activator project, late-stage follow-up (AID 624402)
Settings: AhR-DRE EMSA, active compounds read high
Outline: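 material = guinea pig liver cytosol containing native aryl hydrocarbon receptor | medium = HEDG buffer at pH 7.5 | probe or stimulus = Poly dIdC and [32P]-DRE probe | schedule = 2.5 h compound exposure at room temperature, 15 min per later addition | technique = radiometric EMSA, phosphorimaging | benchmarks = 20 nM TCDD reference | replication = triplicates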

Structure (SMILES)	inhibition (run 1, at 10 µM)	inhibition (run 2, at 10 µM)
Cc1cccc(C)c1NC(=O)c1ccc(C(=O)Nc2c(C)cccc2C)nc1	8.6% (inactive)	9% (inactive)
CCOC(=O)c1c(C)nn(-c2cc(Cl)ccc2Cl)c1C	8.4% (inactive)	5.4% (inactive)
COc1ccc(Nc2cc(Cl)nc(N)n2)cc1OC	7.5% (inactive)	5.6% (inactive)
Nc1nc(Cl)cc(Nc2ccccc2F)n1	15.4%	12.5%
O=C(CSc1nc2ccccc2s1)Nc1ccccn1	41.3%	38.5%
CCOc1ccccc1NC(=O)c1ccc(C(=O)Nc2ccccc2OCC)nc1	6.4% (inactive)	4.4% (inactive)
COc1ccc(Cl)cc1NC(=O)c1ccc(C(=O)Nc2cc(Cl)ccc2OC)nc1	9.7% (inactive)	8.4% (inactive)
Cc1cc(Br)cc(C)c1Nc1ccnc(Nc2ccc(C#N)cc2)n1	5.8% (inactive)	5.3% (inactive)
Cc1ccc(NC(=O)c2ccc(C(=O)Nc3ccc(C)cc3C)nc2)c(C)c1	13.3%	9.3% (inactive)
Cc1cc(Nc2ccc(F)cc2)nc(N)n1	9.6% (inactive)	5.6% (inactive)
Cc1csc(SCC(=O)Nc2ccccn2)n1	6.2% (inactive)	6.7% (inactive)
O=C(CSc1nc(-c2ccc(F)cc2)cs1)Nc1ccccn1	9.5% (inactive)	7.1% (inactive)

Other lines, results leading:

inhibition (run 1, at 10 µM)	inhibition (run 2, at 10 µM)	Structure (SMILES)
6.4% (inactive)	5.5% (inactive)	COc1ccc(O)c(-c2cc(-c3cccs3)[nH]n2)c1
4.8% (inactive)	3.2% (inactive)	COc1ccc(-c2cc(-c3ccc(C)cc3O)[nH]n2)cc1
32.8%	28.8%	Cc1ccc(-c2cc(-c3ccc(Cl)cc3)n[nH]2)c(O)c1
10% (inactive)	7.1% (inactive)	COc1ccc(Nc2cc(Cl)nc(N)n2)cc1
42.7%	39.8%	Cc1ccc(-c2cc(-c3cccc(F)c3)n[nH]2)c(O)c1
8.2% (inactive)	4.3% (inactive)	Cc1cccc(NC(=O)c2cc(-c3ccc(C)cc3O)n[nH]2)c1
58.4%	51.9%	Cc1ccc(O)c(-c2cc(-c3ccccc3Cl)[nH]n2)c1
6.9% (inactive)	11.8% (inactive)	COc1ccc(NC(=O)c2ccc(C(=O)Nc3ccc(OC)cc3OC)nc2)c(OC)c1
19.7%	17.3%	Cc1ccnc(NC(=O)CSc2nc3ccccc3s2)c1
50.8%	47.5%	Cc1ccc(-c2cc(-c3ccc(F)cc3)n[nH]2)c(O)c1
22.1%	19%	CN(Cc1cc(-c2cccs2)n[nH]1)Cc1coc2ccccc2c1=O
16.3%	19.4%	O=C(CSc1nc2ccccc2s1)Nc1ccc(Cl)cn1
10.9% (inactive)	8.5% (inactive)	Nc1nc(Cl)cc(Nc2ccc(Oc3ccccc3)cc2)n1
